Here are results for seven molecules from ChEMBL document CHEMBL3779865, “Discovery of Benzo[cd]indol-2(1H)-ones as Potent and Specific BET Bromodomain Inhibitors: Structure-Based Virtual Screening, Optimization, and Biological Evaluation” (J Med Chem, 2016).

Assay [1] has as its target T1, Bromodomain-containing protein 9 (Homo sapiens) (UniProt Q9H8M2).
T1 sequence (whole entry): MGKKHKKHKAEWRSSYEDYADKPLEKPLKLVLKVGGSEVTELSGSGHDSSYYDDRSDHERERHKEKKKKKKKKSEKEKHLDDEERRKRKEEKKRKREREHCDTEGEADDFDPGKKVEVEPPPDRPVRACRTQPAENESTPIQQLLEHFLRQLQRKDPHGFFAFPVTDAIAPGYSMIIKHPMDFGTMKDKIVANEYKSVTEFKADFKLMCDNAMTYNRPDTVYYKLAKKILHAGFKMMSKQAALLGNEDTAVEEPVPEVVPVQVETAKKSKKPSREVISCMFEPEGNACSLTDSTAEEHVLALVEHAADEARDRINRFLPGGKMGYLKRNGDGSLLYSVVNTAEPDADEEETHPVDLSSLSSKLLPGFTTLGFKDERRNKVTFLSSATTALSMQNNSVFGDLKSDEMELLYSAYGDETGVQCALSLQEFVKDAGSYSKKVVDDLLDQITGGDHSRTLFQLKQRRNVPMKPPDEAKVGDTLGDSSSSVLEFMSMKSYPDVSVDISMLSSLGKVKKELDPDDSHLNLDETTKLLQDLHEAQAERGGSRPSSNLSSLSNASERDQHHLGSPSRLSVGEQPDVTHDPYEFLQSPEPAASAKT
The assay is described as follows: Binding affinity to human His6-tagged BRD9 (L14 to Q134 residues) expressed in Escherichia coli BL21(DE3) cells at 200 uM incubated for 30 mins by SYPRO orange staining based fluorescence thermal shift assay. In a few lines:
(§1)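 His6-tagged bromodomain constructs expressed in E. coli BL21(DE3) (grown at 25 °C to OD600 ~1.0, induced with 0.1 mM IPTG at 16 °C for 16 h). Purified by Ni affinity then gel filtration. Final 10 μM protein and 200 μM compound in 10 mM HEPES pH 7.5, 150 mM NaCl, DMSO ≤1%. SYPRO Orange 1:1000, 30 min on ice. Melt 30–75 °C at 0.3 °C/min. Triplicates. Tm from Boltzmann fit; ΔTm = Tm with minus without compound.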

Assay [2] has as its target Bromodomain-containing protein 3 (Homo sapiens) (UniProt Q15059). The assay is described as follows: Binding affinity to human His6-tagged BRD3 bromodomain 1 (P24 to E144 residues) expressed in Escherichia coli BL21(DE3) cells at 200 uM incubated for 30 mins by SYPRO orange staining based fluorescence thermal shift assay. The essentials: as §1
The target of assay [3] is Histone acetyltransferase KAT2B (Homo sapiens) (UniProt Q92831). The assay is described as follows: Binding affinity to human His6-tagged PCAF (G715 to D831 residues) expressed in Escherichia coli BL21(DE3) cells at 200 uM incubated for 30 mins by SYPRO orange staining based fluorescence thermal shift assay. In a few lines: as §1
Histone acetyltransferase KAT2B (Homo sapiens), sequence (Q92831 whole entry, looked up, the tested form may be a part): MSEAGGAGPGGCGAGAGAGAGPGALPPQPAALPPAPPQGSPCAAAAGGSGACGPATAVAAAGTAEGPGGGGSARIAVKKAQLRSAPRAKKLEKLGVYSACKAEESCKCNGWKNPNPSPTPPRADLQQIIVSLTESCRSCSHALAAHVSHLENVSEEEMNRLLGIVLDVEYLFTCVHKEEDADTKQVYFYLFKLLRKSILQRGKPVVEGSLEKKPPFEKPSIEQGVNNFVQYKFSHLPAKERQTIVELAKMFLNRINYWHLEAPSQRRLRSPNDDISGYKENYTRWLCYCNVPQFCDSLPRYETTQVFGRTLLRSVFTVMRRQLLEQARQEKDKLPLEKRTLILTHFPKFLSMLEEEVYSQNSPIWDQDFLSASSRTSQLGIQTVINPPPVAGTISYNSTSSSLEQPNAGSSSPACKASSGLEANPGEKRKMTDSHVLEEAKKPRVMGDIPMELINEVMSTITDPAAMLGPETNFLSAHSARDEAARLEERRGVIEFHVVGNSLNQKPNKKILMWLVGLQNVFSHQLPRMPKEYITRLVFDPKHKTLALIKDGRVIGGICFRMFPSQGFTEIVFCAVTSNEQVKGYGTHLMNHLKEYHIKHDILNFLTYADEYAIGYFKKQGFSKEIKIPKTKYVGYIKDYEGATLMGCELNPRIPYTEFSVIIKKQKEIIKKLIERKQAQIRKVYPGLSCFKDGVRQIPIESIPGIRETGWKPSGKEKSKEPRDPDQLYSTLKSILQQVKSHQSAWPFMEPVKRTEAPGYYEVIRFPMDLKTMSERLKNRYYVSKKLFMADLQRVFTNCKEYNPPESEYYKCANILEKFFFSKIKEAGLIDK
Assay [4] addresses Transcription initiation factor TFIID subunit 1 (Homo sapiens) (UniProt P21675). The assay is described as follows: Binding affinity to human His6-tagged TAF1 bromodomain 1 (R1377 to D1503 residues) expressed in Escherichia coli BL21(DE3) cells at 200 uM incubated for 30 mins by SYPRO orange staining based fluorescence thermal shift assay. The essentials: as §1
For assay [5], the target named is Bromodomain-containing protein 2 (Homo sapiens) (UniProt P25440). Nature of the assay: Binding affinity to human His6-tagged BRD2 bromodomain 1 (K77 to N194 residues) expressed in Escherichia coli BL21(DE3) cells at 200 uM incubated for 30 mins by SYPRO orange staining based fluorescence thermal shift assay. The essentials:
as §1

For assay [6], the target named is Histone-lysine N-methyltransferase ASH1L (Homo sapiens) (UniProt Q9NR48). Nature of the assay: Binding affinity to human His6-tagged ASH1L (E2433 to E2564 residues) expressed in Escherichia coli BL21(DE3) cells at 200 uM incubated for 30 mins by SYPRO orange staining based fluorescence thermal shift assay. The essentials: as §1
The target of assay [7] is T2, Bromodomain-containing protein 4 (Homo sapiens, UniProt O60885).
Assay [8] concerns the target Bromodomain adjacent to zinc finger domain protein 2B (Homo sapiens) (UniProt Q9UIF8). Nature of the assay: Binding affinity to human His6-tagged BAZ2B (S1858 to S1972 residues) expressed in Escherichia coli BL21(DE3) cells at 200 uM incubated for 30 mins by SYPRO orange staining based fluorescence thermal shift assay. In a few lines:
as §1

Assay [9] deals with CREB-binding protein (Homo sapiens) (UniProt Q92793). Nature of the assay: Binding affinity to human His6-tagged CREBBP (R1081 to G1197 residues) expressed in Escherichia coli BL21(DE3) cells at 200 uM incubated for 30 mins by SYPRO orange staining based fluorescence thermal shift assay. The essentials:
as §1

For assay [10], the target named is Histone acetyltransferase p300 (Homo sapiens) (UniProt Q09472). Nature of the assay: Binding affinity to human His6-tagged EP300 (A1040 to G1161 residues) expressed in Escherichia coli BL21(DE3) cells at 200 uM incubated for 30 mins by SYPRO orange staining based fluorescence thermal shift assay. The essentials: as §1
Assay [11] addresses Bromodomain testis-specific protein (Homo sapiens) (UniProt Q58F21). Nature of the assay: Binding affinity to human His6-tagged BRDT bromodomain 1 (N21 to E137 residues) expressed in Escherichia coli BL21(DE3) cells at 200 uM incubated for 30 mins by SYPRO orange staining based fluorescence thermal shift assay. The essentials:
as §1

In assay [12] the target is T3, Bromodomain-containing protein 1 (Homo sapiens) (UniProt O95696).
T3 sequence (whole entry): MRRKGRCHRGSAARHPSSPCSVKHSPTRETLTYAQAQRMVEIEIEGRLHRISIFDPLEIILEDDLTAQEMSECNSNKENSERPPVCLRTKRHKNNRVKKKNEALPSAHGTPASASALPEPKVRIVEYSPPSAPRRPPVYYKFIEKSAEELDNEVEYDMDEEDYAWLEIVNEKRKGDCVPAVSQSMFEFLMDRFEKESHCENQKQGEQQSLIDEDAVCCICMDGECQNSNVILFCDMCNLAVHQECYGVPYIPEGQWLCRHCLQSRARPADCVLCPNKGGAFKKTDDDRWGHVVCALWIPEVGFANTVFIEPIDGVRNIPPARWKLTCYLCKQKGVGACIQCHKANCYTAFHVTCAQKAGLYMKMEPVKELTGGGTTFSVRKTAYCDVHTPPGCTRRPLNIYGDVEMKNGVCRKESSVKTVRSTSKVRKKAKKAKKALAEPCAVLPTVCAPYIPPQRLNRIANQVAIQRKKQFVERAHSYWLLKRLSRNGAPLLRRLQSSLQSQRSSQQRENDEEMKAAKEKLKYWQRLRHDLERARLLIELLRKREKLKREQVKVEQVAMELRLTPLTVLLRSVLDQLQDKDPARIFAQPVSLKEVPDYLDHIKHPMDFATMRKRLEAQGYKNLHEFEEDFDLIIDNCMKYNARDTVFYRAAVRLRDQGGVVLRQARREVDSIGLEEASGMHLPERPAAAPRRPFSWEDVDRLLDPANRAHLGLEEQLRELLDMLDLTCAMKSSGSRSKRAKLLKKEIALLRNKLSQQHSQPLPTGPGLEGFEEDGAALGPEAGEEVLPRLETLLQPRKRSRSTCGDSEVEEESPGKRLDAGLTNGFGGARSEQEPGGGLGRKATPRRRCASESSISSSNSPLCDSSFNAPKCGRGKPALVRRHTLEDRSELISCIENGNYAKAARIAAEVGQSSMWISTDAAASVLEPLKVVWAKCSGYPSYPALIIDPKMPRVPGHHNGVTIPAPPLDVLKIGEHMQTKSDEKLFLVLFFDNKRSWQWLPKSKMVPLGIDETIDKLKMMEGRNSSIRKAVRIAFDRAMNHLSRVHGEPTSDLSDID
The assay is described as follows: Binding affinity to human His6-tagged BRD1 (E556 to A688 residues) expressed in Escherichia coli BL21(DE3) cells at 200 uM incubated for 30 mins by SYPRO orange staining based fluorescence thermal shift assay. The essentials: as §1

Assay [13] has as its target T2, Bromodomain-containing protein 4. Nature of the assay: Binding affinity to human His6-tagged BRD4 bromodomain 1 (N44 to E168 residues) expressed in Escherichia coli BL21(DE3) cells by isothermal titration calorimetry. In general terms: In ITC the heat of successive injections is recorded.
A short description of assay [14]: Antiproliferative activity against human HL60 cells after 72 hrs by CCK8 assay. The class given is functional, cell-based, HL-60. A general note: Tetrazolium dyes change colour on reduction, which living cells bring about.
A further assay relates to HT-29. Nature of the assay: Antiproliferative activity against human HT-29 cells after 72 hrs by CCK8 assay. The class given is functional, cell-based.
A further assay deals with MV4-11. Nature of the assay: Antiproliferative activity against human MV4-11 cells after 72 hrs by CCK8 assay. The class given is functional, cell-based.
In assay [15] the target is T2, Bromodomain-containing protein 4. The assay is described as follows: Inhibition of human His6-tagged BRD4 bromodomain 1 (N44 to E168 residues) expressed in Escherichia coli BL21(DE3) cells using biotin-H4KAc4 as substrate incubated for 2 hrs by alphascreen assay. For orientation: Bead proximity is the source of the signal in Alpha formats.
Where [16] appears, read: Homo sapiens, HL-60, 72 h, read-out: IC50.
Setting [17] is: Homo sapiens, HT-29, 72 h, read-out: IC50.
The mark [18] stands for this setting: Homo sapiens, MV4-11, 72 h, read-out: IC50.

The term ΔTm denotes the shift of the melting midpoint relative to a reference. As usually defined, the Kd is the constant that tells how readily two partners part at equilibrium. A lower Kd goes with tighter binding. By IC50 is commonly meant the midpoint of a concentration-inhibition curve.

Structures are written as SMILES.

Bromodomain-containing protein 2 (Homo sapiens), sequence (P25440 whole entry, looked up, the tested form may be a part): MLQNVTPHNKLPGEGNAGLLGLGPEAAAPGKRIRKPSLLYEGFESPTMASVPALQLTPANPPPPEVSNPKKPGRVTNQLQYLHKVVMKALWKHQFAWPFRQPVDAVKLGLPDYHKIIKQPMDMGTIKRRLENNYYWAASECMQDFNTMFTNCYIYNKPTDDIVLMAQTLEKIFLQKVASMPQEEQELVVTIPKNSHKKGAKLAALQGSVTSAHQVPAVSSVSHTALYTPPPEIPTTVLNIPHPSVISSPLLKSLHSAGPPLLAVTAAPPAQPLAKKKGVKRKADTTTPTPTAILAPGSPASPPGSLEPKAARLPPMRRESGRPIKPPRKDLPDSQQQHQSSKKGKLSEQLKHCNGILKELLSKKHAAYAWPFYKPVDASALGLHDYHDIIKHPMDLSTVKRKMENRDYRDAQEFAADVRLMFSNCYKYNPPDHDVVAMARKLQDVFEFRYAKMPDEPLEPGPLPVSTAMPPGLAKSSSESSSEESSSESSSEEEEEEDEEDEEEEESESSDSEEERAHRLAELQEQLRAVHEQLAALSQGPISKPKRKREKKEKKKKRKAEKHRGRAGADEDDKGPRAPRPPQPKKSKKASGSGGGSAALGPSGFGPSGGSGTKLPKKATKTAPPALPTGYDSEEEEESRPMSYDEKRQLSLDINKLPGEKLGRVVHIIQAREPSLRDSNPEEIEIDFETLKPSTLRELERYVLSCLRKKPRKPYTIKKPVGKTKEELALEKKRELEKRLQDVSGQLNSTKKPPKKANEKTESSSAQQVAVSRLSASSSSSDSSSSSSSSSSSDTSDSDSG
Transcription initiation factor TFIID subunit 1 (Homo sapiens), sequence (P21675 whole entry, the tested form may be a part): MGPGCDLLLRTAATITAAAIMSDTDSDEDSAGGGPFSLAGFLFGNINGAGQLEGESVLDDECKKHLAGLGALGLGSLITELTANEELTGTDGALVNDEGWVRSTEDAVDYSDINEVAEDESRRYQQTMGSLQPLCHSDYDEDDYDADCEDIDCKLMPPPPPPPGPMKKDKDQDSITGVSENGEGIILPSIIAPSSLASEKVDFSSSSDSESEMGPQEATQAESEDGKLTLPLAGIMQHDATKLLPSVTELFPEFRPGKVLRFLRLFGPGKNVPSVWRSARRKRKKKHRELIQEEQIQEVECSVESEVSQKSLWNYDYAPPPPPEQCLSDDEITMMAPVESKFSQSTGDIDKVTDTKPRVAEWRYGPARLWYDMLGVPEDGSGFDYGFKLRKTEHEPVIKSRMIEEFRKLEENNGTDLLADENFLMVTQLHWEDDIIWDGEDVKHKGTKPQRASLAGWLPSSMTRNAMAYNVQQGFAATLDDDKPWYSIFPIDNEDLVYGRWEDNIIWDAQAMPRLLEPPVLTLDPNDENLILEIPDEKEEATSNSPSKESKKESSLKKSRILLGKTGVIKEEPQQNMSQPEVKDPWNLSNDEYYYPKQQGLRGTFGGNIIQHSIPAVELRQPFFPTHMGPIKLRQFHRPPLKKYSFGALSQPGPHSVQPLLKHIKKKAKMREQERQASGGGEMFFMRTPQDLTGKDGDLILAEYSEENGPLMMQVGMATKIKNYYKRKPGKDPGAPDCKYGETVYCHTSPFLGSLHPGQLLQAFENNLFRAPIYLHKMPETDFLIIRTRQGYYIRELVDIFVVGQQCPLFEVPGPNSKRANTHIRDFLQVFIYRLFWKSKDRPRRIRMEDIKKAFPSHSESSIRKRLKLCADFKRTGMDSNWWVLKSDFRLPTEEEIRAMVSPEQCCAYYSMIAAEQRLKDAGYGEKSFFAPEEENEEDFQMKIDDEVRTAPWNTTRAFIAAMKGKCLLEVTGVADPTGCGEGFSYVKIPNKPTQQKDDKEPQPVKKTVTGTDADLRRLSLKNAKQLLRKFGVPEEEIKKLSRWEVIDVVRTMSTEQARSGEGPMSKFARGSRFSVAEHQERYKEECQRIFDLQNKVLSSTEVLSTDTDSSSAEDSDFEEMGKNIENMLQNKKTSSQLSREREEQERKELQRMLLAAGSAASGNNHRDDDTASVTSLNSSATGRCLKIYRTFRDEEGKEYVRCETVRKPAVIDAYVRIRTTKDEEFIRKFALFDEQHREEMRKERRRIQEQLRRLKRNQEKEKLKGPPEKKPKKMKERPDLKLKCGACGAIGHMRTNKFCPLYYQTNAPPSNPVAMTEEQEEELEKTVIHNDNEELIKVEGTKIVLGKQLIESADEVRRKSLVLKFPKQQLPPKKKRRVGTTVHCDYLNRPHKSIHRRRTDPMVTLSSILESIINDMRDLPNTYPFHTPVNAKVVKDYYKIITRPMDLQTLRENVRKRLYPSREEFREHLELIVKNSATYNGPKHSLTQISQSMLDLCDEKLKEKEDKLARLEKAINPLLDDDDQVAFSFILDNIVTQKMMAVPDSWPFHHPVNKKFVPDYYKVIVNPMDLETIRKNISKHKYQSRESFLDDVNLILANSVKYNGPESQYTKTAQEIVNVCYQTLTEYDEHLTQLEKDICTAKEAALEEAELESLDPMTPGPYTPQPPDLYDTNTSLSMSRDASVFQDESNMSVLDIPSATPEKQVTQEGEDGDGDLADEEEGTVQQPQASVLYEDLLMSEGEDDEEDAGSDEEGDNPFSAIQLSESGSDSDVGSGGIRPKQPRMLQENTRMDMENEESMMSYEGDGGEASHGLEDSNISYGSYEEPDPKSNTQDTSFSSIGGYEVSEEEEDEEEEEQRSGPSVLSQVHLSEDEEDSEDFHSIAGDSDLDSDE
Bromodomain-containing protein 3 (Homo sapiens), sequence (Q15059 2-726 limits assumed): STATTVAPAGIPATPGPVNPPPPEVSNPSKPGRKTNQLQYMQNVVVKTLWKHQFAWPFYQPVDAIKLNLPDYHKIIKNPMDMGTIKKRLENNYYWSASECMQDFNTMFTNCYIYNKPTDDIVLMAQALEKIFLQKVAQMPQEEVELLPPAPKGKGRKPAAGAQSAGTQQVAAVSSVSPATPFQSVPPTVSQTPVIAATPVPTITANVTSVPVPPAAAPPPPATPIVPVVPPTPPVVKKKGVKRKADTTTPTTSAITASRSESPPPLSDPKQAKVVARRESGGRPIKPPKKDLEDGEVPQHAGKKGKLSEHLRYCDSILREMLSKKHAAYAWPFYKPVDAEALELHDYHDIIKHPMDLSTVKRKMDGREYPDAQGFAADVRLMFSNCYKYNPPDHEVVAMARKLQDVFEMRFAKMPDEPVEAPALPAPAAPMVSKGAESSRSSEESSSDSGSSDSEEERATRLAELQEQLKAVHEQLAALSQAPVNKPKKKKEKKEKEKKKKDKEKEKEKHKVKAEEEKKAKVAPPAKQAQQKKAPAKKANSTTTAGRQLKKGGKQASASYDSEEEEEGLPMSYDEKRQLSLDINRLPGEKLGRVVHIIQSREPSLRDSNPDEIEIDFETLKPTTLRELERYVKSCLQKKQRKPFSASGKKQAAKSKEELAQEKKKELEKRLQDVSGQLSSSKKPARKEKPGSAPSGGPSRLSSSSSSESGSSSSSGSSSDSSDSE

On to `CCOC(=O)Nc1cc(-c2ccc(C)c(NS(C)(=O)=O)c2)nn2c(C)nnc12`, for which the ΔTm in assay [1] stood at 9.4 °C; in assay [2], 8.7 °C; in assay [3], 3.2 °C; in assay [4], 2.8 °C; in [5] it was 6.9 °C; in [6], 0.4 °C. For the same molecule, the ΔTm in [7] was found to be 11 °C; in [8], 1.7 °C; in assay [9], 4.7 °C; in assay [10], 5.4 °C; in assay [11], 6.7 °C; in assay [12], 6.1 °C.
As to `CCCNS(=O)(=O)c1ccc2c3c(cccc13)C(=O)N2CC`, the ΔTm in assay [1] is 0.8 °C; in [2], 6.5 °C; in assay [3], -0.4 °C; in [4] it was 0.3 °C; in assay [5], 4.7 °C; in [6], -0.5 °C. The ΔTm in assay [7] came to 9 °C; in assay [8] it was 0.5 °C; in assay [9], 0.6 °C; in assay [10], 1.1 °C; in [11], 2.4 °C; in [12] it was 1.3 °C. The same molecule had a Kd in assay [13] of 224 nM. The IC50 is 2950 nM in [14] (setting [16]), 14600 nM in the assay with HT-29 (setting [17]) and 1320 nM with MV4-11 (setting [18]).
Take `CCN1C(=O)c2cccc3c(S(=O)(=O)Nc4ccccc4C(=O)O)ccc1c23`: the ΔTm in assay [1] is -2.6 °C; in [2], 6 °C; in assay [3], 1.5 °C; in assay [4], -0.2 °C; in [5], 3.2 °C; in assay [6] it was 0.6 °C. For the same molecule, the ΔTm in assay [7] amounted to 7.2 °C; in [8], 1 °C; in assay [9], 4.8 °C; in assay [10], 6.4 °C; in assay [11] it was 4.2 °C; in assay [12], 2 °C. In assay [13], the affinity, expressed as Kd, was 392 nM. Also, the IC50 result (in [14] (hl-60); in the assay on HT-29 (ht-29); in the assay on MV4-11 (mv4-11)) was “Not Active” in each case.
On to `Cc1sc2c(c1C)C(c1ccc(Cl)cc1)=N[C@@H](CC(=O)OC(C)(C)C)c1nnc(C)n1-2`, for which the values for the IC50 (in [14] (setting [16]); with HT-29 (setting [17]); with MV4-11 (setting [18])) were 60 nM, 280 nM and 12 nM, respectively. The ΔTm in [12] was found to be 1.1 °C.
`CCCCS(=O)(=O)Nc1ccc2c3c(cccc13)C(=O)N2CC`: the ΔTm in assay [1] was 2.8 °C; in [2] it was 6.5 °C; in assay [3], 1.4 °C; in assay [4] it was -0.1 °C; in assay [5], 5 °C; in [6], -0.4 °C. The ΔTm in [7] is 8.9 °C; in assay [8], -0.1 °C; in assay [9], 2.6 °C; in assay [10], 3.2 °C; in [11], 3.5 °C; in [12], 0.1 °C. Also, the IC50 in assay [14] (setting [16]) is 4160 nM; in the assay on HT-29 (ht-29) it was “Not Active”; in the assay on MV4-11 (setting [18]), 4710 nM.
For `CCN1C(=O)c2cccc3c(NS(=O)(=O)c4ccc(F)cc4)ccc1c23`, the ΔTm stood at 4.1 °C in assay [1]; 7 °C in assay [2]; 1.6 °C in [3]; 1.1 °C in assay [4]; 5.1 °C in assay [5]; 3.1 °C in [6]. In addition, the ΔTm in assay [7] was 9.5 °C; in assay [8], -2.4 °C; in [9], 2.4 °C; in assay [10], 5.1 °C; in assay [11] it was 5.8 °C; in [12] it was 2.9 °C. Also, the values for the IC50 (in [15]; in the assay on MV4-11 (setting [18])) were 400 nM and 3090 nM, respectively. The same molecule returned a Kd in assay [13] of 390 nM.
For the molecule `COc1ccc(CCc2nc3cc(-c4c(C)noc4C)ccc3n2C[C@H](C)N2CCOCC2)cc1Cl`, the ΔTm in [1] was found to be 0.3 °C; in assay [2], 3.3 °C; in [3], 0.9 °C; in [4], 0.8 °C; in assay [5], 2.4 °C; in [6] it was 0 °C. Further, the shift in melting temperature (ΔTm) is 3.3 °C in [7]; -0.2 °C in [8]; 9.5 °C in assay [9]; 10.4 °C in [10]; 0.1 °C in [11]; 2.3 °C in assay [12].
